Target: T1, GBA3 (Homo sapiens, UniProt Q9H227)
T1 sequence (Q9H227 1-469): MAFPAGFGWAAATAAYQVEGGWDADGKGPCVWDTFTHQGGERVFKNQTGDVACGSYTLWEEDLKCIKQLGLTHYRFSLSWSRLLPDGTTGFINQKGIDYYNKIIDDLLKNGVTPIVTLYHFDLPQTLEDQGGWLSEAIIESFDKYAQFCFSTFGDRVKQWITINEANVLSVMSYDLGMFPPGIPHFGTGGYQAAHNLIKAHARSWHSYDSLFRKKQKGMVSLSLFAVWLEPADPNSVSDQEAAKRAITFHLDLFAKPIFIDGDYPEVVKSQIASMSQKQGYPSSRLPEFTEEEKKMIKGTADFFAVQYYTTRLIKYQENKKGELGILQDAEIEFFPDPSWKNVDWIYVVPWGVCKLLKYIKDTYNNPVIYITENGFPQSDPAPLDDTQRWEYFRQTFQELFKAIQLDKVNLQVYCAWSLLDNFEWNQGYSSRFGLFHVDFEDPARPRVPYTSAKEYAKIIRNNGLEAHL
Assay: GBA3 in vitro assay, homogenates of HEK293T overexpressing GBA3
Assay type: biochemical
How it was run: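 Lysate from HEK293T cells stably overexpressing human GBA3 was pretreated 30 min with 1 mM conduritol β epoxide to block GBA1. Assay in 100 mM Hepes pH 7.0 with 0.1% BSA for 1 h, with 0.05–5 mM 4MU-β-D-glucopyranoside plus inhibitor and no inhibitor preincubation. […] Duplicates; Ki from curve fit.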

With `CCCCN1C[C@H](O)[C@@H](O)[C@H](O)[C@H]1CO` [compound 1, N-butyldeoxynojirimycin] the Ki was > 1 mM.

Source: publication PMC5677758 (Journal of the American Chemical Society, 2017)
